What was measured:
MDA-MB-231 [1] = assay: Induction of apoptosis in human MDA-MB-231 cells assessed as increase in caspase 8 activation after 24 hrs by Western blotting; assay type: functional, cell-based
Method in brief: (§1)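 MDA-MB-231 breast cancer cells were exposed to Smac mimetics for 24 hours. Cell proteins were then probed on Western blots with specific antibodies against cIAP-1, XIAP, cleaved caspase-8, pro- and cleaved caspase-3, and cleaved PARP. GAPDH served as the loading control.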

MDA-MB-231 [2] = assay: Induction of apoptosis in human MDA-MB-231 cells assessed as PARP cleavage after 24 hrs by Western blotting; assay type: functional, cell-based; method in brief: as §1
MDA-MB-231 [3] = assay: Induction of cIAP1 degradation in human MDA-MB-231 cells after 24 hrs by Western blotting; assay type: functional, cell-based; method in brief: as §1
MDA-MB-231 [4] = assay: Induction of apoptosis in human MDA-MB-231 cells assessed as increase in caspase 3 activation after 24 hrs by Western blotting; assay type: functional, cell-based; method in brief: as §1
MDA-MB-231 [5] = assay: cells; details: Homo sapiens, MDA-MB-231, 96 h

For CN[C@@H](C)C(=O)N[C@H]1CCCC[C@H]2[C@@H](Cc3ccccc3)C[C@@H](C(=O)N[C@@H]3CCCc4ccccc43)N2C1=O, the Activity (MDA-MB-231 [1]) was “Dose-dependent effect”, the Activity (MDA-MB-231 [2]) was “Dose-dependent effect” and the Activity (MDA-MB-231 [3]) was “Dose-dependent effect”. The Activity (MDA-MB-231 [4]) was “Dose-dependent effect”.
In the case of CN[C@@H](C)C(=O)N[C@H]1CCCC[C@H]2CC[C@@H](C(=O)NC(c3ccccc3)c3ccccc3)N2C1=O, the Activity (MDA-MB-231 [1]) is reported as “Dose-dependent effect”, the Activity (MDA-MB-231 [2]) is reported as “Dose-dependent effect” and the Activity (MDA-MB-231 [3]) is reported as “Dose-dependent effect”. The Activity (MDA-MB-231 [4]) was “Dose-dependent effect” and the IC50 (MDA-MB-231 [5]) was 0.259 µM.
CN[C@@H](C)C(=O)N[C@H]1C/C=C\C[C@H]2[C@@H](Cc3ccccc3)C[C@@H](C(=O)N[C@@H]3CCCc4ccccc43)N2C1=O showed an IC50 (MDA-MB-231 [5]) of 0.026 µM.
For CN[C@@H](C)C(=O)N[C@H]1CCCC[C@H]2CC[C@@H](C(=O)N[C@@H]3CCCc4ccccc43)N2C1=O, the Activity (MDA-MB-231 [1]) was “Dose-dependent effect”, the Activity (MDA-MB-231 [2]) was “Dose-dependent effect” and the Activity (MDA-MB-231 [3]) was “Dose-dependent effect”. The Activity (MDA-MB-231 [4]) was “Dose-dependent effect”.

Reference: ChEMBL document CHEMBL1143377, “Design, synthesis, and evaluation of potent, nonpeptidic mimetics of second mitochondria-derived activator of caspases” (J Med Chem, 2009)
